Experimental data published in ChEMBL document CHEMBL4321859, “Unforeseen Possibilities To Investigate the Regulation of Polyamine Metabolism Revealed by Novel C-Methylated Spermine Derivatives” (J Med Chem, 2019).
Activity calls are given as the source filed them. No cut-off for these calls is given here.

Assays:
[1] = biological target: Ornithine decarboxylase antizyme 1 (Homo sapiens) (UniProt P54368); test: Induction of OAZ1 in human DU145 cells assessed as reduction in intracellular ODC activity at 10 uM after 6 hrs relative to control; parameters: scale not given: the % may be the effect or the level left
Ornithine decarboxylase antizyme 1 (Homo sapiens), sequence (P54368 whole entry): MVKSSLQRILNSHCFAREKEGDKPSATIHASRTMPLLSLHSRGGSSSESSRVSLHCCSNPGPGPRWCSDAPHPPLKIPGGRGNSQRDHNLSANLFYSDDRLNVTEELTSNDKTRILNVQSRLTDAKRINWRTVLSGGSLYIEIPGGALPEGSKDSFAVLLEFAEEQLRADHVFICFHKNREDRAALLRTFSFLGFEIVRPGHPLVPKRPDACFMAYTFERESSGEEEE

[2] = biological target: T1, S-adenosylmethionine decarboxylase proenzyme (Homo sapiens) (UniProt P17707); test: Inhibition of AdoMetDC in human DU145 cells at 100 uM after 6 hrs; type: cell-based
T1 sequence (whole entry): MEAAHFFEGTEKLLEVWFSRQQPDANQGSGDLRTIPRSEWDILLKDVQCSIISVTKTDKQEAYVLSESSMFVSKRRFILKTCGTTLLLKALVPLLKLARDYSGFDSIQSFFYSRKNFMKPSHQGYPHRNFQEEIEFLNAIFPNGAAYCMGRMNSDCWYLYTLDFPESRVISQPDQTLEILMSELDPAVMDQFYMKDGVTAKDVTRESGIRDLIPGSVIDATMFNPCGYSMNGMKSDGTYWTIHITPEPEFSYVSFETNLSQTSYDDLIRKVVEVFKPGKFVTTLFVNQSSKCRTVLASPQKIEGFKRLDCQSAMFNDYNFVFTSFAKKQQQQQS

[3] = biological target: T2, Ornithine decarboxylase (Homo sapiens) (UniProt P11926); test: Inhibition of ODC in human DU145 cells at 100 uM after 3 days; type: cell-based
T2 sequence (whole entry): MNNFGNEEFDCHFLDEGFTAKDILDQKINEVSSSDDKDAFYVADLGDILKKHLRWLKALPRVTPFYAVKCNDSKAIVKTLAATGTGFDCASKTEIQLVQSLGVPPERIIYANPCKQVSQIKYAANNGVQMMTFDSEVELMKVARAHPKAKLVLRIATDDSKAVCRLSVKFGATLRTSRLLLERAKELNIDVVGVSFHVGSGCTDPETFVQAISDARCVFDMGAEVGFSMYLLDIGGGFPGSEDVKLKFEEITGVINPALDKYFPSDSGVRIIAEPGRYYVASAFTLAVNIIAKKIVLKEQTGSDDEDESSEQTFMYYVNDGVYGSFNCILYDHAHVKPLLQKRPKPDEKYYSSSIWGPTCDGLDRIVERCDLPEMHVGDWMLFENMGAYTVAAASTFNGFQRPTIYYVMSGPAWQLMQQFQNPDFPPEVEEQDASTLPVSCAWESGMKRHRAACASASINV

[4] = biological target: T2, Ornithine decarboxylase (Homo sapiens); test: Inhibition of ODC in human DU145 cells at 100 uM after 6 hrs; type: cell-based
[5] = biological target: Diamine acetyltransferase 1 (Homo sapiens) (UniProt P21673); test: Induction of changes in SSAT activity in human DU145 cells at 100 uM after 3 days; type: cell-based
Diamine acetyltransferase 1 (Homo sapiens), sequence (P21673 whole entry): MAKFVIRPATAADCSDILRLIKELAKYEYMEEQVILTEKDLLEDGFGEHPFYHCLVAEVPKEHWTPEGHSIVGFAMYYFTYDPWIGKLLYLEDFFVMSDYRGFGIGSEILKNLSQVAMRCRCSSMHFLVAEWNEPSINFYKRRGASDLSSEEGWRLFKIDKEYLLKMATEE

[6] = biological target: Diamine acetyltransferase 1 (Mus musculus) (UniProt P48026); test: Inhibition of recombinant mouse SSAT using spm as substrate at 500 uM relative to control
Diamine acetyltransferase 1 (Mus musculus) (UniProt P48026), sequence (P48026 whole entry): as the sequence (P21673 whole entry) above, with V5K, A12S, E32D, L42Q, R119K, T169A counted along it
In short: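 Mouse recombinant SSAT acetylation with spermine fixed at 50 μM as substrate, analogue present at 500 μM. Activity expressed relative to reaction without analogue.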

[7] = biological target: T3, Amine oxidase [copper-containing] 3 (Bos taurus) (UniProt Q9TTK6); test: Inhibition of bovine plasma SSAO at 50 uM using spermine as substrate relative to control
T3 sequence (whole entry): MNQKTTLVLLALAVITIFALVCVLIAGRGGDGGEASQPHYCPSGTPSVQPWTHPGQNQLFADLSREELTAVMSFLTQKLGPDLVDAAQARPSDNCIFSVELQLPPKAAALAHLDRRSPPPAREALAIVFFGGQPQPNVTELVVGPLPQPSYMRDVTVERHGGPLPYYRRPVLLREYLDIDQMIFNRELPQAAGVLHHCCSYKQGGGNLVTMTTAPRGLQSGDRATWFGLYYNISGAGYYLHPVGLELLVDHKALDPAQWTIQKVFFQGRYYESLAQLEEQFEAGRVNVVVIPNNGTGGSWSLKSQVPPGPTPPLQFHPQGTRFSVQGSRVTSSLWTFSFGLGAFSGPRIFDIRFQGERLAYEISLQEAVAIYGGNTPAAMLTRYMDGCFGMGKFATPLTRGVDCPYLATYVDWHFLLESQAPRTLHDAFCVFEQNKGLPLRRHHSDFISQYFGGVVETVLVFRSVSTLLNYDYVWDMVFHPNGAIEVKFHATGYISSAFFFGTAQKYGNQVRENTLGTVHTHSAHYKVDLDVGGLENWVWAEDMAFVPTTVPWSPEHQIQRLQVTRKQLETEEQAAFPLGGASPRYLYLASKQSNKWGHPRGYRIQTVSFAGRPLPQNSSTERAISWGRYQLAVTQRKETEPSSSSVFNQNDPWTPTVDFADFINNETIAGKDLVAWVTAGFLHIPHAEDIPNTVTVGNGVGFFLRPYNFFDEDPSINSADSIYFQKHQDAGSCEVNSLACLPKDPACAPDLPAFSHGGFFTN
In short: (§1)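 Competition with natural substrate at fixed 50 μM: spermine for purified bovine plasma SSAO and human recombinant SMOX, N1-acetylspermidine for human recombinant APAO. Analogue tested at 50 μM, with activity expressed relative to reaction without analogue.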

[8] = biological target: Diamine acetyltransferase 1 (Homo sapiens) (UniProt P21673); test: Induction of changes in SSAT activity in human DU145 cells at 100 uM after 6 hrs; type: cell-based
[9] = biological target: T1, S-adenosylmethionine decarboxylase proenzyme (Homo sapiens); test: Inhibition of AdoMetDC in human DU145 cells at 100 uM after 3 days; type: cell-based
DU-145 = test: Reversal of alpha-difluoromethylornithine-induced growth arrest in human DU145 cells at 100 uM after 3 days; type: functional, cell-based
In short: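 DU145 cells cultured 3 days with 100 μM analogue, with or without 5 mM DFMO, all supplemented with 1 mM aminoguanidine. Growth assessed by electronic cell counting. Means ± SD, n = 3.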

[10] = biological target: Spermine oxidase (Homo sapiens) (UniProt Q9NWM0); test: Inhibition of recombinant human SMOX at 500 uM using spermine as substrate relative to control
Spermine oxidase (Homo sapiens), sequence (Q9NWM0 whole entry): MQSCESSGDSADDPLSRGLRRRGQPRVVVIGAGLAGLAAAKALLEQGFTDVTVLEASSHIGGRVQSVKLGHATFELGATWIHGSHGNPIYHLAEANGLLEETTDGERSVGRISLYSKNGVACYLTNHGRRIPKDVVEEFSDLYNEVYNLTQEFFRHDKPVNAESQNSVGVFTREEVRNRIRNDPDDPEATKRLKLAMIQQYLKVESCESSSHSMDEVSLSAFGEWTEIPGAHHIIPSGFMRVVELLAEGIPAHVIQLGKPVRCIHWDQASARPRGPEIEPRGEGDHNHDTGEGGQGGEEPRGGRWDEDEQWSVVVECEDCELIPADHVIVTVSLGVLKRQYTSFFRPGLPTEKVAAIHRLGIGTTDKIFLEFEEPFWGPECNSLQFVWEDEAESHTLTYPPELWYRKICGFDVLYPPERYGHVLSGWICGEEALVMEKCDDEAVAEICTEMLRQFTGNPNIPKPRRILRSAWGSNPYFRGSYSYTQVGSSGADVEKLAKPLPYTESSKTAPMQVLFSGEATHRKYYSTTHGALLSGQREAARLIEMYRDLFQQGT
In short: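 Human recombinant SMOX reaction with spermine fixed at 50 μM as substrate, analogue added at 500 μM. Activity expressed relative to reaction without analogue.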

CC(CCN)NCCCCNC(C)CCN = test: (§2) Substrate activity at recombinant mouse SSAT assessed as Km at 2000 to 6000 uM; type: ADME
CC(CN)CNCCCCNCC(C)CN = test: as §2; type: ADME
[11] = biological target: Spermine oxidase (Homo sapiens) (UniProt Q9NWM0); test: Inhibition of recombinant human SMOX at 50 uM using spermine as substrate relative to control
In short: as §1

[12] = biological target: Ornithine decarboxylase antizyme 1 (Homo sapiens) (UniProt P54368); test: Induction of OAZ1 in human DU145 cells assessed as reduction in intracellular ODC activity at 100 uM after 6 hrs relative to control; parameters: scale not given: the % may be the effect or the level left

Diamine acetyltransferase 1 (Mus musculus), sequence (chain, as listed by the source): as the sequence (P21673 whole entry) above, with V5K, A12S, E32D, L42Q, R119K, T169A counted along it

Activity [1] | inhibition [2] | inhibition [3] | inhibition [4] | Activity [5] | inhibition [6] | inhibition [7] | Activity [8] | inhibition [9] | inhibition [10] | inhibition [11] | Activity [12] | Molecule | Activity (DU-145) | Km (CC(CCN)NCCCCNC(C)CCN) | Vmax (CC(CCN)NCCCCNC(C)CCN) | Km (CC(CN)CNCCCCNCC(C)CN) | Vmax (CC(CN)CNCCCCNCC(C)CN)
80% | Active | Active | Active | Active | 80% | inactive | inactive | Active | – | – | – | CC(N)CCNCCCCNCCC(C)N (centres undefined) | Active | – | – | – | –
80% | Active | Active | Active | Active | – | 80% | inactive | Active | 70% | – | – | CC(CN)CNCCCCNCC(C)CN (centres undefined) | Active | – | – | – | –
– | – | – | – | – | – | – | – | – | – | – | – | Diamine acetyltransferase 1 (Mus musculus) | – | 60 µM | 0.136 µmol/min/mg | 52 µM | 0.895 µmol/min/mg
80% | – | Active | Active | – | – | – | – | – | – | – | – | NCCCNCCCCNCCCN | – | – | – | – | –
5% | Active | inactive | inactive | inactive | 75% | inactive | inactive | Active | – | 70% | 55% | CC(CCN)NCCCCNC(C)CCN (centres undefined) | Active | – | – | – | –
